Sampled rows, rich in hits. Any-hit rate of the full collection: about 2.3%.
MC4R barr agon: MC4R agonists recruiting beta-arrestin, primary screen, cell-based, luminescence, agonist arm of biased-ligand search; activation, % at 8.9 µM; 360,000 compounds, 0.98% hits; AID 540308, 2011; U2OS MC4R beta-arrestin complementation; percent of melanotan II response, DMSO zero; Melanocortin receptor 4 (Homo sapiens), P32245;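 active = activation above a per-plate cutoff, the mean activation of sample wells on that plate plus 3 SD, cut at about 8% in these data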
Target sequence (P32245 whole entry, looked up): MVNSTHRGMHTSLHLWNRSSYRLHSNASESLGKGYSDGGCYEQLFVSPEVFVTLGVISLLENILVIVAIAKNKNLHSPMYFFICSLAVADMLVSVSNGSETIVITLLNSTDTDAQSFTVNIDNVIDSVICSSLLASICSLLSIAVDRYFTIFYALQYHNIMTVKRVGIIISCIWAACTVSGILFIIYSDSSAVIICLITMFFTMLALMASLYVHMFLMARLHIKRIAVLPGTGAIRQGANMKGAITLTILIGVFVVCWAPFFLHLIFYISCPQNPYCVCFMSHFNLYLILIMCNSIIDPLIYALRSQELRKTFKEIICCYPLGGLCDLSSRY
MsrA inh: bovine MsrA enzyme inhibitors, primary screen, biochemical, absorbance, HTS. inhibition, % at 15.5 µM. Methionine sulfoxide reductase A (Bos taurus). 360,000 compounds, 0.75% hits. purified bovine MsrA, absorbance read-out; in the data active = inhibition above about 4.5%;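 also: 0% = vehicle wells with enzyme and 100% = reference inhibitor wells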
MC4R antag cAMP: MC4R antagonists of cAMP signaling, primary screen, cell-based, TR-FRET, antagonist arm of biased-ligand search; MC4R-expressing cells, MTII-stimulated cAMP, LANCE TR-FRET; Melanocortin receptor 4 (Homo sapiens), P32245; AID 540295, 2011; 360,000 compounds, 0.48% hits; inhibition, % at 6.5 µM;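 active = inhibition above its plate's cutoff, the mean of tested wells on that plate plus 3 SD, cut at about 29% in these data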;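 also: 0% = Melanotan II alone and 100% = Melanotan II plus saturating MCL0020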
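material = U2OS cells stably expressing human melanocortin 4 receptor (MC4R) | also added = Melanotan II challenge | dosing = single nominal compound dose of 6.5 µM | detection = TR-FRET with Eu-cAMP and labeled anti-cAMP, 671 nm | replication = singlicate | timing = compound 30 min, challenge 1 h, detection 1 h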
bovine MsrA act: bovine MsrA enzyme activators, primary screen, biochemical, absorbance, HTS; Methionine sulfoxide reductase A (Bos taurus); purified bovine MsrA, absorbance read-out; activation, % at 10.6 µM; 360,000 compounds, 0.3% hits; AID 602163, 2012; in the data active = activation above about 7.5%;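 also: 0% = vehicle and 100% = reference activator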
Active calls of the source: *; nt = no result given.

SMILES	MC4R barr agon	MsrA inh	MC4R antag cAMP	bovine MsrA act
O=C(N/N=C/c1ccccc1)c1ccco1	2.3	1.1	4.8	6.9
CCCC(=O)Nc1nc2ccc(OCC)cc2s1	-0.2	-1.8	-6.0	-7.3
O=C(N/N=C/c1ccco1)c1cc(Br)ccc1OCc1ccccc1	9.4*	0.0	2.8	-2.0
O=S(=O)(Nc1ccc(N=Nc2ccccc2)cc1)c1ccccc1	8.3*	1.0	0.5	-2.4
O=C(OCC12CC3CC(CC(C3)C1)C2)c1ccc(NCc2cc(O)ccc2O)cc1	10.7*	-0.3	0.6	-2.3
COc1cccc(/C=N/NC(=O)c2[nH]c(C)c(C(=O)N/N=C/c3cccc(OC)c3O)c2C)c1O	0.5	5.0*	-10.5	-8.2
Cc1c(NC(=S)N/N=C/c2ccc(O)cc2)c(=O)n(-c2ccccc2)n1C	-1.7	4.8*	4.5	-3.4
COc1ccc(/C=N/NC(=O)c2nc(Cl)c(Cl)c(N)c2Cl)cc1COc1ccccc1F	7.7	1.9	-6.2	-9.5
O=C(CCCOc1ccccc1)Nc1nncs1	1.7	-0.7	4.3	-0.2
Cc1ccc(NC(=O)c2ccccc2OCC(=O)c2ccccc2)cc1	8.6*	-1.0	18.4	2.7
O=C(Nc1ccc(F)cc1F)c1ccc(S(=O)(=O)N2CCCCC2)cc1	-0.6	1.5	-1.6	-5.5
COCc1cc(C)nc(OCC(=O)N/N=C/c2ccc(O)cc2O)c1C#N	1.0	4.5*	8.6	-3.4
Cn1nc(C(=O)OCC(=O)Nc2ccccc2OC(F)F)c2ccccc2c1=O	0.1	-0.1	1.6	-1.5
C[C@@H]1CC[C@]2(C(=O)O[C@@H]3O[C@H](CO)[C@@H](O)[C@H](O)[C@H]3O)CC[C@]3(C)C(=CCC4[C@@]5(C)CC[C@H](O[C@@H]6OC[C@H](O)[C@H](O[C@@H]7O[C@H](CO)[C@@H](O)[C@H](O)[C@H]7O)[C@H]6O)C(C)(C)C5CC[C@]43C)C2[C@]1(C)O (stereo partly drawn)	-1.2	-0.4	-1.1	-4.3
COc1ccc(N2CCN(S(=O)(=O)c3ccc(Cl)c(C(F)(F)F)c3)CC2)cc1	8.5*	-0.4	5.9	-1.8
S=C(Nc1ccc(Cl)c(Cl)c1)NC1CCN(Cc2ccccc2)CC1	22.2*	-1.4	3.9	1.0
Oc1[nH]c2ccccc2c1N=Nc1nc(Nc2ccccc2)nc(N2CCOCC2)n1	1.4	-0.8	28.5*	-1.6
CCOC(=O)c1[nH]c(C)c(C(=O)OCC(=O)N2CCc3ccccc32)c1C	8.5*	1.9	-5.6	-3.8
Cc1cccc(NC(=O)c2nc[nH]c2C(=O)NCCCNC(=O)c2[nH]cnc2C(=O)Nc2cccc(C)c2)c1	-0.9	-1.0	3.2	-2.1
O=C(NNS(=O)(=O)c1ccc2ccccc2c1)c1cccs1	2.9	0.1	-4.5	-3.0
Cc1cc(=O)cc(C)n1-c1ccc(Cl)cc1	0.5	-0.3	-0.9	-8.4
O=S(=O)(Cc1ccccc1)Nc1ccccc1	-1.2	-1.6	1.9	-2.3
CCOC(=O)c1ccc(N/C=C\C(=O)c2cccc(OC)c2)cc1	9.4*	-0.1	-6.3	-13.9
N#Cc1c(-c2ccccc2)cc(C2CC2)nc1SCC(=O)O	-1.9	0.4	21.7	-3.5
Cc1ccc(S(=O)(=O)NCC(=O)N(CC(=O)NC2CCCCC2)CC2CCCO2)cc1 (stereo not drawn)	-1.1	0.5	5.5	-2.6
SMILES	MC4R barr agon	MsrA inh	MC4R antag cAMP	bovine MsrA act
O=C(CSc1ccc(Cl)cc1)Nc1ccc(C2SCCS2)cc1	9.6*	0.3	4.5	-2.5
CCCCNC(=O)CC1N=C2c3ccccc3N=C(SCC(=O)Nc3ccccc3C)N2C1=O (stereo not drawn)	-3.4	2.2	5.1	-1.1
COc1cc(C(=O)Nc2cccc(S(=O)(=O)N3CCCC3)c2)c([N+](=O)[O-])cc1OC	-5.0	4.6*	0.2	-2.1
Cc1cc(=O)[nH]c(SCC(=O)Nc2nnc(SCc3ccccc3)s2)n1	8.8*	0.0	2.8	-14.2
CCOc1cc(C2c3c(oc4ccccc4c3=O)C(=O)N2c2nccs2)ccc1O (stereo not drawn)	9.5*	0.1	-3.8	-2.2
C=C(C)COc1ccc(-c2[nH]ncc2Oc2ccccc2OC)c(O)c1	8.9*	0.0	17.1	0.1
O=[N+]([O-])c1ccc(Oc2cccnc2)c([N+](=O)[O-])c1	-0.2	4.5*	-5.1	0.1
CCn1cc(/C=C(\NC(=O)c2ccc(OC)c(OC)c2)C(=O)NCCN2CCOCC2)c2ccccc21	-0.6	2.8	-1.8	-7.8
CN1CCN(c2ccc(NC(=O)c3ccc(-c4ccc(Cl)cc4)o3)cc2)CC1	10.0*	-0.4	0.9	0.8
N[C@@H](Cc1ccc(O)cc1)c1nnc([C@H](CCC(=O)O)NC(=O)C2CCNCC2)o1	0.3	-0.4	3.8	-2.6
COC(=O)CC1C(=O)NCCN1C(=O)Nc1cccc(Cl)c1 (stereo not drawn)	2.7	1.9	10.3	-2.1
CCCCNC(=O)CCSc1nc2nc(C)cc(C)n2n1	-2.3	nt	-1.2	8.0*
N=C(N)N=Nc1c(O)[nH]c2ccc(Br)cc12	0.9	4.6*	-28.8	-1.4
Cc1ccc(NC(=O)COC(=O)c2cccc(N3C(=O)c4ccccc4C3=O)c2)cc1	2.2	-2.1	4.5	-1.8
Cc1c(NC(=O)CSc2nc3ccccc3n2C)c(=O)n(-c2ccccc2)n1C	-0.3	-0.8	-0.6	-1.8
CC(/C=C/c1ccc(C)o1)=C\C(=O)O	-0.9	2.3	-8.0	20.2*
CCC(=O)Nc1ccc2c(c1)Cc1cc(NC(=O)CC)ccc1-2	-2.1	-0.1	2.8	-0.4
Clc1ccc(-c2nnnn2-c2ccc(Cl)c(Cl)c2)cc1Cl	0.4	15.6*	-1.1	-1.6
Cc1onc(-c2ccccc2)c1C(=O)N(Cc1ccccn1)Cc1ccccn1	5.0	1.0	5.1	-12.8
N=c1c(S(=O)(=O)c2ccc(Cl)cc2)cc2c(=O)n3ccccc3nc2n1C1CCCCC1	-0.8	0.1	-3.8	-6.4
Cn1c(SCc2ccccc2)nnc1-c1ccc2c(c1)OCO2	0.3	1.9	3.6	2.5
CC(=O)c1nn(-c2cccc(Br)c2)cc1C(=O)c1ccccc1	9.4*	-0.5	1.3	-12.0
Oc1c(Cl)cc(Cl)cc1/C=N/c1nc(-c2ccc(Cl)cc2)cs1	-1.6	nt	34.4*	-2.2
O=C1NC[C@H](Cc2ccccc2)N(CC2CCN(CCCC3CCCC3)CC2)C1=O	-1.2	-0.2	-7.4	-1.3
O=C(NCC(c1ccco1)N1CCN(c2ccc(F)cc2)CC1)OCc1ccccc1 (stereo not drawn)	8.3*	-0.5	5.2	1.2
OC(CNCCc1ccc(Cl)cc1)COc1cc(Cl)ccc1Cl (stereo not drawn)	29.9*	-1.1	6.8	-2.0
O=C(CCl)Nc1ccc(-c2ccccc2)cc1	9.1*	0.4	13.3	-3.8
COc1cc(C2CC(c3cccs3)=NN2C(=O)CCl)ccc1OC(F)F (stereo not drawn)	21.6*	0.1	26.1	-0.5
Cc1ccc(N=N/C(=C\O)C(=O)c2ccc(Cl)cc2)cc1	1.9	2.6	-5.4	-9.9

Compound activity as filed in PubChem BioAssay.
